# Laboratory results: ChEMBL document CHEMBL1649139, “A novel gene, erm(41), confers inducible macrolide resistance to clinical isolates of Mycobacterium abscessus but is absent from Mycobacterium chelonae” (2009)
# Assays:
# Type in all cases: functional
# [1] = test system: Mycolicibacterium smegmatis; test: Antimicrobial activity against Mycobacterium smegmatis transformed with erm allele Mycobacterium abscessus isolate MC1028 preincubated with 2 ug/ml erythromycin for 20 to 24 hrs by broth microdilution method
# [2] = test system: Mycobacteroides abscessus; test: Antimicrobial activity against Mycobacterium abscessus isolate MC1028 at day 14 preincubated with 0.1 ug/ml erythromycin for 3 days by broth microdilution method
# Procedure, shortened: (§1)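 Clarithromycin MIC by CLSI-conforming broth microdilution. Before testing, cultures were preincubated for 3 days, either in medium alone or in clarithromycin or erythromycin (tested range 0.01–1 μg/ml). Preincubation ran for at least two generations, judged by turbidity increase. Plates were read on day 3 and on extended incubation at days 5 to 14.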
# [3] = test system: Mycobacteroides abscessus; test: Antimicrobial activity against Mycobacterium abscessus isolate MC719 at day 5 by broth microdilution method; settings: isolate MC719, 120 h
# Procedure, shortened: (§2)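 Clarithromycin MIC by broth microdilution following CLSI guidelines. Before testing, organisms were preincubated for 3 days in medium alone or in clarithromycin or erythromycin (0.01–1 μg/ml), long enough for at least two generations judged by turbidity increase. MICs were read on day 3 and again on extended incubation out to day 14.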
# [4] = test system: Mycobacteroides abscessus; test: Antimicrobial activity against Mycobacterium abscessus isolate MC879-2 at day 9 preincubated with 0.1 ug/ml erythromycin for 3 days by broth microdilution method
# [5] = test system: Mycobacteroides abscessus; test: Antimicrobial activity against Mycobacterium abscessus isolate MC719 at day 7 preincubated with 0.1 ug/ml for 3 days by broth microdilution method; procedure, shortened: as §2
# [6] = test system: Mycobacteroides abscessus; test: Antimicrobial activity against Mycobacterium abscessus isolate MC1082 at day 3 preincubated with 0.1 ug/ml for 3 days by broth microdilution method; procedure, shortened: as §1
# [7] = test system: Mycobacteroides abscessus; test: Antimicrobial activity against Mycobacterium abscessus isolate MC879 at day 7 by broth microdilution method; settings: isolate MC879, 168 h
# Procedure, shortened: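 Clarithromycin MIC by broth microdilution following CLSI guidelines. Organisms were preincubated […], for 3 days before the assay. This allowed at least two generations, judged by the rise in turbidity. The MIC was read at the stated day, with incubation extended from day 3 to as long as 14 days.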
# [8] = test system: Mycobacteroides abscessus; test: Antimicrobial activity against Mycobacterium abscessus isolate MC1028 at day 9 by broth microdilution method; settings: isolate MC1028, 216 h; procedure, shortened: as §1
# [9] = test system: Mycobacteroides abscessus; test: Antimicrobial activity against Mycobacterium abscessus isolate MAB30 at day 3 preincubated with 0.1 ug/ml erythromycin for 3 days by broth microdilution method; procedure, shortened: as §1
# [10] = test system: Mycobacteroides abscessus; test: Antimicrobial activity against Mycobacterium abscessus isolate MAB30 at day 5 preincubated with 0.1 ug/ml erythromycin for 3 days by broth microdilution method; procedure, shortened: as §1
# [11] = test system: Mycobacteroides abscessus; test: Antimicrobial activity against Mycobacterium abscessus isolate MC719 at day 9 by broth microdilution method; settings: isolate MC719, 216 h; procedure, shortened: as §2
# [12] = test system: Mycobacteroides abscessus; test: Antimicrobial activity against Mycobacterium abscessus isolate MC1028 at day 3 by broth microdilution method; settings: isolate MC1028, 72 h; procedure, shortened: as §1
# [13] = test system: Mycobacteroides abscessus; test: Antimicrobial activity against Mycobacterium abscessus isolate MC879 on day 4 by broth microdilution method; settings: isolate MC879, 96 h
# [14] = test system: Mycobacteroides abscessus; test: Antimicrobial activity against Mycobacterium abscessus isolate MC1028 at day 14 by broth microdilution method; settings: isolate MC1028, 336 h; procedure, shortened: as §1
# [15] = test system: Mycobacteroides abscessus; test: Antimicrobial activity against Mycobacterium abscessus isolate MC720 at day 3 preincubated with 0.1 ug/ml for 3 days by broth microdilution method; procedure, shortened: as §2
# [16] = test system: Mycobacteroides abscessus; test: Antimicrobial activity against Mycobacterium abscessus isolate MC1082 at day 5 by broth microdilution method; settings: isolate MC1082, 120 h; procedure, shortened: as §1
# [17] = test system: Mycobacteroides abscessus; test: Antimicrobial activity against Mycobacterium abscessus isolate MC720 at day 14 preincubated with 0.1 ug/ml erythromycin for 3 days by broth microdilution method; procedure, shortened: as §2
# [18] = test system: Mycobacteroides abscessus; test: Antimicrobial activity against Mycobacterium abscessus isolate MC958 at day 9 preincubated with 0.1 ug/ml erythromycin for 3 days by broth microdilution method
# [19] = test system: Mycobacteroides abscessus; test: Antimicrobial activity against Mycobacterium abscessus isolate MC1448 at day 9 preincubated with 0.1 ug/ml erythromycin for 3 days by broth microdilution method; procedure, shortened: as §2
# [20] = test system: Mycobacteroides abscessus; test: Antimicrobial activity against Mycobacterium abscessus isolate MAB30 at day 9 preincubated with 0.1 ug/ml for 3 days by broth microdilution method; procedure, shortened: as §1
# [21] = test system: Mycobacteroides abscessus; test: Antimicrobial activity against Mycobacterium abscessus isolate MAB30 at day 7 by broth microdilution method; settings: isolate MAB30, 168 h; procedure, shortened: as §1
# [22] = test system: Mycobacteroides abscessus; test: Antimicrobial activity against Mycobacterium abscessus isolate MC879-2 at day 5 preincubated with 0.1 ug/ml for 3 days by broth microdilution method
# [23] = test system: Mycobacteroides abscessus; test: Antimicrobial activity against Mycobacterium abscessus isolate MC719 at day 3 preincubated with 0.1 ug/ml for 3 days by broth microdilution method; procedure, shortened: as §2
# [24] = test system: Mycobacteroides abscessus; test: Antimicrobial activity against Mycobacterium abscessus isolate MC879-2 at day 14 preincubated with 0.1 ug/ml erythromycin for 3 days by broth microdilution method
# [25] = test system: Mycobacteroides abscessus; test: Antimicrobial activity against Mycobacterium abscessus isolate MC1028 at day 5 by broth microdilution method; settings: isolate MC1028, 120 h; procedure, shortened: as §1
# [26] = test system: Mycobacteroides abscessus; test: Antimicrobial activity against Mycobacterium abscessus isolate MC719 at day 14 preincubated with 0.1 ug/ml for 3 days by broth microdilution method; procedure, shortened: as §2
# [27] = test system: Mycobacteroides abscessus; test: Antimicrobial activity against Mycobacterium abscessus isolate MC958 at day 7 preincubated with 0.1 ug/ml for 3 days by broth microdilution method
# [28] = test system: Mycobacteroides abscessus; test: Antimicrobial activity against Mycobacterium abscessus isolate MC1448 at day 9 by broth microdilution method; settings: isolate MC1448, 216 h; procedure, shortened: as §2
# [29] = test system: Mycobacteroides abscessus; test: Antimicrobial activity against Mycobacterium abscessus isolate MC1448 at day 3 preincubated with 0.1 ug/ml erythromycin for 3 days by broth microdilution method; procedure, shortened: as §2
# [30] = test system: Mycolicibacterium smegmatis; test: Antimicrobial activity against Mycobacterium smegmatis transformed with erm allele Mycobacterium abscessus isolate MC958 by broth microdilution method
# [31] = test system: Mycobacteroides abscessus; test: Antimicrobial activity against Mycobacterium abscessus isolate MC1028 at day 5 preincubated with 0.1 ug/ml erythromycin for 3 days by broth microdilution method; procedure, shortened: as §1
# [32] = test system: Mycobacteroides abscessus; test: Antimicrobial activity against Mycobacterium abscessus isolate MC958 at day 9 preincubated with 0.1 ug/ml for 3 days by broth microdilution method
# [33] = test system: Mycobacteroides abscessus; test: Antimicrobial activity against Mycobacterium abscessus isolate MC1448 at day 14 preincubated with 0.1 ug/ml erythromycin for 3 days by broth microdilution method; procedure, shortened: as §1
# [34] = test system: Mycobacteroides abscessus; test: Antimicrobial activity against Mycobacterium abscessus isolate MC720 at day 5 preincubated with 0.1 ug/ml erythromycin for 3 days by broth microdilution method
# Procedure, shortened: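 Clinical M. abscessus isolates were preincubated for 3 days, either in medium alone or in clarithromycin or erythromycin at 0.01 to 1 μg/ml, allowing at least two generations of growth judged by turbidity. The clarithromycin MIC was then determined by CLSI-conforming broth microdilution, with plates read on day 3 and on extended incubation (days 5 to 14).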
# [35] = test system: Mycobacteroides abscessus; test: Antimicrobial activity against Mycobacterium abscessus isolate MC1082 at day 14 preincubated with 0.1 ug/ml erythromycin for 3 days by broth microdilution method; procedure, shortened: as §1
# [36] = test system: Mycobacteroides abscessus; test: Antimicrobial activity against Mycobacterium abscessus isolate MC879-2 at day 14 preincubated with 0.1 ug/ml for 3 days by broth microdilution method
# [37] = test system: Mycolicibacterium smegmatis; test: Antimicrobial activity against Mycobacterium smegmatis transformed with erm allele Mycobacterium abscessus isolate MC879 by broth microdilution method
structure (smiles),measurement,setting,value
CC[C@H]1OC(=O)[C@H](C)[C@@H](O[C@H]2C[C@@](C)(OC)[C@@H](O)[C@H](C)O2)[C@H](C)[C@@H](O[C@@H]2O[C@H](C)C[C@H](N(C)C)[C@H]2O)[C@](C)(OC)C[C@@H](C)C(=O)[C@H](C)[C@@H](O)[C@]1(C)O [CLARITHROMYCIN],MIC,[1],≤ 0.5 µg/mL
same,MIC,[2],≤ 0.5 µg/mL
same,MIC,[3],1 µg/mL
same,MIC,[4],> 32 µg/mL
same,MIC,[5],> 32 µg/mL
same,MIC,[6],≤ 0.5 µg/mL
same,MIC,[7],8 µg/mL
same,MIC,[8],≤ 0.5 µg/mL
same,MIC,[9],≤ 0.5 µg/mL
same,MIC,[10],≤ 0.5 µg/mL
same,MIC,[11],> 32 µg/mL
same,MIC,[12],≤ 0.5 µg/mL
same,MIC,[13],≤ 2 µg/mL
same,MIC,[14],≤ 0.5 µg/mL
same,MIC,[15],≤ 0.5 µg/mL
same,MIC,[16],≤ 0.5 µg/mL
same,MIC,[17],> 32 µg/mL
same,MIC,[18],> 32 µg/mL
same,MIC,[19],> 32 µg/mL
same,MIC,[20],≤ 0.5 µg/mL
same,MIC,[21],≤ 0.5 µg/mL
same,MIC,[22],> 32 µg/mL
same,MIC,[23],≤ 0.5 µg/mL
same,MIC,[24],> 32 µg/mL
same,MIC,[25],≤ 0.5 µg/mL
same,MIC,[26],> 32 µg/mL
same,MIC,[27],> 32 µg/mL
same,MIC,[28],> 32 µg/mL
same,MIC,[29],> 32 µg/mL
same,MIC,[30],2 µg/mL
same,MIC,[31],≤ 0.5 µg/mL
same,MIC,[32],> 32 µg/mL
same,MIC,[33],> 32 µg/mL
same,MIC,[34],4 µg/mL
same,MIC,[35],≤ 0.5 µg/mL
same,MIC,[36],> 32 µg/mL
same,MIC,[37],2 µg/mL
